Common to all, as to type: functional
For assay [1], the system named is SR. Nature of the assay: Growth inhibition of human SR cells at 10^-5 M after 48 hrs by Sulforhodamine B assay relative to control. As to conditions: read-out: GI. The gist of the method:
(§1)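 Single-dose primary screen at 10⁻⁵ M across 49 lines. Cells were plated 24 h beforehand, with a TCA-fixed time-zero plate, then exposed 48 h at 37 °C, 5% CO2. Cells were fixed with cold TCA, stained with SRB and read at 515 nm. Percent growth was calculated against time-zero and untreated-control absorbances.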

For assay [2], the system named is U-251. Description: Growth inhibition of human U251 cells at 10^-5 M after 48 hrs by Sulforhodamine B assay relative to control. The note with it: U-251, 48 h, read-out: GI. Summed up: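 Single-dose stage: compound tested at 10⁻⁵ M in the 49-cell-line panel. Cells grew 24 h at 37 °C, 5% CO₂ before drug addition. Drug stock was in DMSO at 400-fold, diluted in medium with gentamicin. After 48 h exposure, adherent cells were fixed with cold TCA (10% final) and stained with 0.4% SRB in 1% acetic acid. Dye was solubilized in 10 mM Tris, read at 515 nm. Growth percentage was taken relative to untreated control and time-zero plates.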

In assay [3] the test system is IGROV-1. Description: Growth inhibition of human IGROV1 cells at 10^-5 M after 48 hrs by Sulforhodamine B assay relative to control. The note with it: IGROV-1, 48 h, read-out: GI. Summed up:
(§2)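 Single-dose screen at 10⁻⁵ M. Cells are preincubated 24 h at 37 °C in 5% CO2, then exposed to the compound, diluted from a DMSO stock into medium with gentamicin, for 48 h. Adherent cells are fixed with cold TCA (final 10%) and suspension cells with TCA (final 16%). Cells are stained with 0.4% SRB in 1% acetic acid and bound dye is read at 515 nm. Percent growth inhibition is taken against control wells and time-zero plates.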

Assay [4] deals with RPMI-8226. Description: Growth inhibition of human RPMI8226 cells at 10^-5 M after 48 hrs by Sulforhodamine B assay relative to control. The note with it: RPMI-8226, 48 h, read-out: GI. Summed up: as §1
Assay [5] has as its system A498. Nature of the assay: Growth inhibition of human A498 cells at 10^-5 M after 48 hrs by Sulforhodamine B assay relative to control. As to conditions: A498, 48 h, read-out: GI. The gist of the method: as §2
The test system of assay [6] is MDA-MB-231. Description: Growth inhibition of human MDA-MB-231 cells at 10^-5 M after 48 hrs by Sulforhodamine B assay relative to control. The note with it: MDA-MB-231, 48 h, read-out: GI. Summed up:
as §2

Assay [7] relates to MDA-MB-468. Description: Growth inhibition of human MDA-MB-468 cells after 48 hrs by Sulforhodamine B assay. As to conditions: MDA-MB-468, 48 h. The gist of the method:
(§3)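 Cells were preincubated 24 h at 37 °C, 5% CO2, and a time-zero plate was TCA-fixed. Five concentrations were made by serial dilution from a DMSO stock (400-fold the top concentration) and incubated 48 h. Adherent cells were fixed with 10% final TCA and suspension cells with 16%. Plates were stained with 0.4% SRB and read at 515 nm. GI50 is the concentration giving 50% reduction in net protein increase versus control.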

The subject of assay [8] is SR. Nature of the assay: Growth inhibition of human SR cells after 48 hrs by Sulforhodamine B assay. Summed up: as §3
Assay [9] has as its system 786-0. Description: Growth inhibition of human 786-0 cells after 48 hrs by Sulforhodamine B assay. As to conditions: 786-0, 48 h. Summed up:
(§4)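 Five-concentration SRB assay using 10-fold or ½-log serial dilutions from a DMSO stock. Exposure is 48 h at 37 °C in 5% CO2 after 24 h preincubation. TCA fixation is followed by SRB staining and a reading at 515 nm. Percentage growth is computed from time-zero, control and treated absorbances. GI50 is the concentration where [(Ti−Tz)/(C−Tz)]×100 = 50, read from the plot against log concentration.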

Assay [10] concerns NCI-H226. Nature of the assay: Growth inhibition of human NCI-H226 cells after 48 hrs by Sulforhodamine B assay. The note with it: NCI-H226, 48 h. Summed up: as §3
Assay [11] has as its system OVCAR-4. Description: Growth inhibition of human OVCAR4 cells after 48 hrs by Sulforhodamine B assay. As to conditions: OVCAR-4, 48 h. Summed up: as §3
The subject of assay [12] is SK-OV-3. Description: Growth inhibition of human SKOV3 cells after 48 hrs by Sulforhodamine B assay. The note with it: SK-OV-3, 48 h. The gist of the method: as §3
The subject of assay [13] is T47D. Description: Growth inhibition of human T47D cells after 48 hrs by Sulforhodamine B assay. Summed up: as §3
Assay [14] has as its system KM12. Nature of the assay: Growth inhibition of human KM12 cells after 48 hrs by Sulforhodamine B assay. As to conditions: KM12, 48 h. The gist of the method: as §4
For assay [15], the system named is NCI-H522. Description: Growth inhibition of human NCI-H522 cells after 48 hrs by Sulforhodamine B assay. The note with it: NCI-H522, 48 h. The gist of the method: as §3
Assay [16] deals with HCT-116. Description: Growth inhibition of human HCT116 cells after 48 hrs by Sulforhodamine B assay. The note with it: HCT-116, 48 h. Summed up: as §4
The subject of assay [17] is RPMI-8226. Nature of the assay: Growth inhibition of human RPMI8226 cells after 48 hrs by Sulforhodamine B assay. As to conditions: RPMI-8226, 48 h. The gist of the method: as §3
The nature of assay [18]: Growth inhibition of human NCI-ADR-RES cells after 48 hrs by Sulforhodamine B assay. Summed up:
as §3

Assay [19] deals with OVCAR-5. Description: Growth inhibition of human OVCAR5 cells after 48 hrs by Sulforhodamine B assay. As to conditions: OVCAR-5, 48 h. The gist of the method: as §3
The subject of assay [20] is U-251. Nature of the assay: Growth inhibition of human U251 cells after 48 hrs by Sulforhodamine B assay. The note with it: U-251, 48 h. The gist of the method: (§5)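 Five-concentration stage in the […]-cell-line panel, using 10-fold or ½-log serial dilutions made from a DMSO stock (400-fold). Cells were preincubated 24 h at 37 °C, then drug-exposed 48 h. A time-zero plate was fixed with TCA at dosing, adherent cells were fixed with cold TCA (10% final), and protein was stained with SRB, absorbance 515 nm. GI50 was where [(Ti−Tz)/(C−Tz)]×100 = 50, from the percent growth vs log concentration plot, expressed as log10 GI50.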

Assay [21] concerns UO-31. Description: Growth inhibition of human UO31 cells after 48 hrs by Sulforhodamine B assay. As to conditions: UO-31, 48 h. The gist of the method:
as §5

In assay [22] the test system is CAKI-1. Description: Growth inhibition of human CAKI-1 cells after 48 hrs by Sulforhodamine B assay. As to conditions: CAKI-1, 48 h. The gist of the method:
as §4

In assay [23] the test system is Malme-3M. Description: Growth inhibition of human MALME-3M cells after 48 hrs by Sulforhodamine B assay. The gist of the method:
as §4

Assay [24] has as its system RXF 393. Nature of the assay: Growth inhibition of human RXF393 cells at 10^-5 M after 48 hrs by Sulforhodamine B assay relative to control. The note with it: RXF 393, 48 h, read-out: GI. Summed up: as §1
Assay [25] concerns HOP-92. Description: Growth inhibition of human HOP92 cells at 10^-5 M after 48 hrs by Sulforhodamine B assay relative to control. As to conditions: HOP-92, 48 h, read-out: GI. Summed up: as §2

For `Clc1nc(-c2ccncc2)nc2sc3c(c12)CCCCCC3`, the inhibition of growth at 10 µM is 21.4% in [1]; -0.32% in assay [2]; 7.04% in [3]; 0.89% in [4]; 37.2% in [5]; -6.99% in assay [6].
`Clc1nc(-c2ccccn2)nc2sc3c(c12)CCCCCC3`: the inhibition of growth at 10 µM is 33.7% in [1]; 2.82% in [2]; 10.2% in assay [3]; 4.46% in assay [4]; -18.4% in [5]; -16.9% in assay [6].
As to `NNc1nc(-c2ccncc2)nc2sc3c(c12)CCCCCC3`, the inhibition of growth at 10 µM in assay [1] is 15.7%; in assay [2], 6.15%; in assay [3] it was -16.5%; in [4], 12.1%; in assay [5] it was 18.6%; in assay [6] it was 1.46%.
For `CN1CCN(c2nc(-c3ccncc3)nc3sc4c(c23)CCCCCC4)CC1`, the GI50 in [7] is 5.25 µM; in assay [8] it was 2.82 µM; in [9], 4.79 µM; in assay [10], 10.5 µM; in assay [11], 12.6 µM; in [12] it was 12 µM. Also, the GI50 in assay [13] was 13.5 µM; in [14], 13.5 µM; in [15], 12 µM; in assay [16], 5.13 µM; in assay [17], 8.32 µM; in assay [18] it was 8.13 µM. Further, the concentration for 50% growth inhibition (GI50) in assay [19] was 10.7 µM; in assay [20], 9.33 µM; in assay [21], 1.58 µM; in assay [22], 3.47 µM.
For the molecule `O=c1[nH]c(-c2ccncc2)nc2sc3c(c12)CCCCCC3`, the 50% growth inhibitory concentration (GI50) in assay [7], in [8], in assay [9], in assay [10], in assay [14] and in assay [15] was greater than 100 µM each time. Besides, the concentration for 50% growth inhibition (GI50) in [17], in assay [19], in assay [20], in assay [21], in assay [22] and in assay [23] was greater than 100 µM throughout.
Turning to `CN1CCN(c2nc(-c3ccccn3)nc3sc4c(c23)CCCCCC4)CC1`, the inhibition of growth at 10 µM turned out to be 8.31% in assay [2]; 6.64% in [3]; 12.4% in [4]; 34.8% in assay [5]; 6.82% in assay [6].
Consider `COc1ccc(N2CCN(c3nc(-c4ccncc4)nc4sc5c(c34)CCCCCC5)CC2)cc1`, for which the inhibition of growth at 10 µM is 15.8% in assay [2]; 3.43% in assay [3]; 28.8% in assay [4]; 6.97% in assay [5]; 17.2% in assay [24]; 12.1% in [6].
Regarding `NNc1nc(-c2ccccn2)nc2sc3c(c12)CCCCCC3`, the concentration for 50% growth inhibition (GI50) in assay [7] is 3.63 µM; in [8], 3.98 µM; in [9], 5.62 µM; in [10] it was 10.2 µM; in assay [11], 10.5 µM; in [12], 30.9 µM. Besides, the GI50 in [13] is 5.01 µM; in [14] it was 6.46 µM; in [15] it was 12 µM; in [16], 3.55 µM; in assay [17] it was 3.24 µM; in assay [18], 0.457 µM. The GI50 is 8.71 µM in assay [19], 4.47 µM in assay [20], 1.02 µM in assay [21] and 0.575 µM in [22].
Consider `c1ccc(N2CCN(c3nc(-c4ccncc4)nc4sc5c(c34)CCCCCC5)CC2)cc1`, for which the inhibition of growth at 10 µM worked out at 5.99% in assay [1]; 0.24% in [2]; 0.86% in assay [3]; 3.42% in [4]; 4.79% in assay [5]; 33.3% in [25]. The inhibition of growth at 10 µM in assay [24] is 0.87%; in assay [6], 2.4%.
As for `O=c1[nH]c(-c2ccccn2)nc2sc3c(c12)CCCCCC3`, the 50% growth inhibitory concentration (GI50) was 1.66 µM in [7]; 0.871 µM in [8]; 5.62 µM in assay [9]; greater than 100 µM in assay [10]; 5.89 µM in [11]; greater than 100 µM in assay [12]. In addition, the GI50 was 5.5 µM in assay [13]; 4.07 µM in [14]; greater than 100 µM in [15]; 1.38 µM in [16]; 3.63 µM in assay [17]; 0.955 µM in [18]. Further, the GI50 in assay [19] is 91.2 µM; in [20], 2.14 µM; in assay [21], 5.89 µM; in assay [22], 3.31 µM.
Consider `c1ccc(N2CCN(c3nc(-c4ccccn4)nc4sc5c(c34)CCCCCC5)CC2)cc1`, for which the inhibition of growth at 10 µM was 37.1% in assay [2]; 62.9% in [3]; 57.5% in assay [4]; 38.4% in assay [5]; 26.8% in [25]; 32.2% in assay [24]. Moreover, the inhibition of growth at 10 µM in [6] stood at 22.4%.
Consider `c1cc(-c2nc(N3CCOCC3)c3c4c(sc3n2)CCCCCC4)ccn1`, for which the inhibition of growth at 10 µM in assay [1] was determined as 24.1%; in assay [2], 21.9%; in [3], 1.53%; in [4], 32.2%; in assay [5] it was 33.7%; in [6], 28.1%.
Take `COc1ccc(N2CCN(c3nc(-c4ccccn4)nc4sc5c(c34)CCCCCC5)CC2)cc1`: the GI50 in [7] was 4.07 µM; in [8], 3.16 µM; in assay [9], 8.51 µM; in assay [10] it was 6.46 µM; in assay [11], 8.51 µM; in [12], greater than 100 µM. Also, the concentration for 50% growth inhibition (GI50) was 6.31 µM in [13]; 5.13 µM in assay [14]; 18.6 µM in assay [15]; 3.24 µM in assay [16]; 3.72 µM in [17]; 4.79 µM in [18]. In addition, the GI50 in assay [19] was 51.3 µM; in [20] it was 4.27 µM; in assay [21], 3.31 µM; in assay [22] it was 5.37 µM.
